Data from ChEMBL document CHEMBL1145037, “Structural properties of dibenzosuberanylpiperazine derivatives for efficient reversal of chloroquine resistance in Plasmodium chabaudi” (2003).

Key:
[1] = Antimalarial activity was determined in female mice (Mus musculus) after intraperitoneal administration of 50 mg; format: functional, Plasmodium chabaudi
Summary of the method: (§1)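 4- to 5-week-old female ICR (CD-1) mice infected iv with 5×10^6 parasitized RBC of CQ-resistant 3CQ line of P. chabaudi AS, thawed from cryopreserved stock. Compound dissolved in DMSO, diluted with saline to 10% (w/v) DMSO, given ip 2 h post-infection and daily for 3 more days (four injections). Parasitemia (PRBC per 10 000 RBC, Giemsa thin films) read daily for 5 days; two mice per compound, three or five for some.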

[2] = chloroquine-resistant reversal activity was determined in female mice (Mus musculus) after intraperitoneal administration of 50 mg; format: functional, Plasmodium chabaudi
Summary of the method: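 Female ICR CD-1 mice, 4–5 weeks old, given 5×10^6 P. chabaudi AS 3CQ (CQ-resistant) line PRBC iv (thawed from cryopreserved blood). 2 h later, test compound (in DMSO diluted with saline to 10% DMSO) ip plus chloroquine 3 or 4 mg/kg ip, repeated daily for 4 total injections. Controls: DMSO, CQ alone, compound alone. Parasitemia per 10 000 RBC on Giemsa smears daily for 5 days.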

Mus musculus [3] = assay: Chloroquine resistant reversal activity was determined in female mice after intraperitoneal administration of 50 mg and 4 mg of chloroquine; format: functional
Summary of the method: (§2)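 Female ICR (CD-1) mice, 4-5 weeks old, infected iv with 5×10^6 PRBC of CQ-resistant 3CQ line of P. chabaudi AS (cryopreserved stock). 2 h later, test compound (in DMSO diluted with saline to 10% w/v DMSO) given ip, followed by ip CQ; repeated for 3 more days (four injections). Groups: DMSO, CQ alone, compound alone, combination. Parasitemia from Giemsa thin films, daily days 0-4.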

Mus musculus [4] = assay: Antimalarial activity was determined in female mice after intraperitoneal administration of 15 mg of the compound; format: functional; summary of the method: as §1
Mus musculus [5] = assay: Chloroquine resistant reversal activity was determined on day 0 in female mice after intraperitoneal administration of 10 mg and 4 mg of chloroquine; format: functional; summary of the method: as §2
Mus musculus [6] = assay: Chloroquine resistant reversal activity was determined on day 0 in female mice after intraperitoneal administration of 15 mg and 4 mg of chloroquine; format: functional; summary of the method: as §2
Mus musculus [7] = assay: Chloroquine resistant reversal activity was determined on day 0 in female mice after intraperitoneal administration of 5 mg and 4 mg of chloroquine; format: functional; summary of the method: as §2
Mus musculus [8] = assay: Chloroquine resistant reversal activity was determined in female mice after intraperitoneal administration of 15 mg and 4 mg of chloroquine; format: functional; summary of the method: as §2
Mus musculus [9] = assay: Chloroquine resistant reversal activity was determined on day 1 in female mice after intraperitoneal administration of 10 mg and 4 mg of chloroquine; format: functional; summary of the method: as §2
Mus musculus [10] = assay: Chloroquine resistant reversal activity was determined on day 1 in female mice after intraperitoneal administration of 15 mg and 4 mg of chloroquine; format: functional; summary of the method: as §2
Mus musculus [11] = assay: Chloroquine resistant reversal activity was determined on day 1 in female mice after intraperitoneal administration of 5 mg and 4 mg of chloroquine; format: functional; summary of the method: as §2
Mus musculus [12] = assay: Chloroquine resistant reversal activity was determined on day 2 in female mice after intraperitoneal administration of 10 mg and 4 mg of chloroquine; format: functional; summary of the method: as §2
Mus musculus [13] = assay: Chloroquine resistant reversal activity was determined on day 2 in female mice after intraperitoneal administration of 15 mg and 4 mg of chloroquine; format: functional; summary of the method: as §2
Mus musculus [14] = assay: Chloroquine resistant reversal activity was determined on day 2 in female mice after intraperitoneal administration of 5 mg and 4 mg of chloroquine; format: functional; summary of the method: as §2
Mus musculus [15] = assay: Chloroquine resistant reversal activity was determined on day 3 in female mice after intraperitoneal administration of 10 mg and 4 mg of chloroquine; format: functional; summary of the method: as §2
Mus musculus [16] = assay: Chloroquine resistant reversal activity was determined on day 3 in female mice after intraperitoneal administration of 15 mg and 4 mg of chloroquine; format: functional; summary of the method: as §2
Mus musculus [17] = assay: Chloroquine resistant reversal activity was determined on day 3 in female mice after intraperitoneal administration of 5 mg and 4 mg of chloroquine; format: functional; summary of the method: as §2
Mus musculus [18] = assay: Chloroquine resistant reversal activity was determined on day 4 in female mice after intraperitoneal administration of 10 mg and 4 mg of chloroquine; format: functional; summary of the method: as §2
Mus musculus [19] = assay: Chloroquine resistant reversal activity was determined on day 4 in female mice after intraperitoneal administration of 15 mg and 4 mg of chloroquine; format: functional; summary of the method: as §2
Mus musculus [20] = assay: Chloroquine resistant reversal activity was determined on day 4 in female mice after intraperitoneal administration of 5 mg and 4 mg of chloroquine; format: functional; summary of the method: as §2
Mus musculus [21] = assay: Chloroquine resistant reversal activity was determined on day 0 in female mice after intraperitoneal administration of 30 mg and 4 mg of chloroquine; format: functional; summary of the method: as §2
Mus musculus [22] = assay: Chloroquine resistant reversal activity was determined on day 0 in female mice after intraperitoneal administration of 50 mg and 4 mg of chloroquine; format: functional; summary of the method: as §2
Mus musculus [23] = assay: Chloroquine resistant reversal activity was determined on day 1 in female mice after intraperitoneal administration of 30 mg and 4 mg of chloroquine; format: functional; summary of the method: as §2
Mus musculus [24] = assay: Chloroquine resistant reversal activity was determined on day 1 in female mice after intraperitoneal administration of 40 mg and 4 mg of chloroquine; format: functional; summary of the method: as §2
Mus musculus [25] = assay: Chloroquine resistant reversal activity was determined on day 1 in female mice after intraperitoneal administration of 50 mg and 4 mg of chloroquine; format: functional; summary of the method: as §2
Mus musculus [26] = assay: Chloroquine resistant reversal activity was determined on day 2 in female mice after intraperitoneal administration of 30 mg and 4 mg of chloroquine; format: functional; summary of the method: as §2
Mus musculus [27] = assay: Chloroquine resistant reversal activity was determined on day 2 in female mice after intraperitoneal administration of 40 mg and 4 mg of chloroquine; format: functional; summary of the method: as §2
Mus musculus [28] = assay: Chloroquine resistant reversal activity was determined on day 2 in female mice after intraperitoneal administration of 50 mg and 4 mg of chloroquine; format: functional; summary of the method: as §2
Mus musculus [29] = assay: Chloroquine resistant reversal activity was determined on day 3 in female mice after intraperitoneal administration of 30 mg and 4 mg of chloroquine; format: functional; summary of the method: as §2
Mus musculus [30] = assay: Chloroquine resistant reversal activity was determined on day 3 in female mice after intraperitoneal administration of 50 mg and 4 mg of chloroquine; format: functional; summary of the method: as §2
Mus musculus [31] = assay: Chloroquine resistant reversal activity was determined on day 4 in female mice after intraperitoneal administration of 30 mg and 4 mg of chloroquine; format: functional; summary of the method: as §2
Mus musculus [32] = assay: Chloroquine resistant reversal activity was determined on day 4 in female mice after intraperitoneal administration of 40 mg and 4 mg of chloroquine; format: functional; summary of the method: as §2
Mus musculus [33] = assay: Chloroquine resistant reversal activity was determined on day 4 in female mice after intraperitoneal administration of 50 mg and 4 mg of chloroquine; format: functional; summary of the method: as §2
Mus musculus [34] = assay: Chloroquine resistant reversal activity was determined on day 0 in female mice after intraperitoneal administration of 40 mg and 4 mg of chloroquine; format: functional; summary of the method: as §2
Mus musculus [35] = assay: Chloroquine resistant reversal activity was determined on day 3 in female mice after intraperitoneal administration of 40 mg and 4 mg of chloroquine; format: functional; summary of the method: as §2
Mus musculus [36] = assay: Chloroquine resistant reversal activity was determined in female mice after intraperitoneal administration of 50 mg and 3 mg of chloroquine; format: functional; summary of the method: as §2

Molecule `CCCCCCCCCCCCCCC(O)CN1CCN(C2c3ccccc3CCc3ccccc32)CC1` (stereo unspecified) has an Antimalarial activity [1] of 122% and a Reversal activity [2] of 110%.

For `C=CCCC(O)CN1CCN(C2c3ccccc3CCc3ccccc32)CC1` (stereo unspecified), the Antimalarial activity [1] was 101% and the Reversal activity [2] was 0%.

With `CCC(O)CN1CCN(C2c3ccccc3CCc3ccccc32)CC1` (stereo unspecified) the Antimalarial activity [1] was 99% and the Reversal activity (Mus musculus [3]) was 0%.

Work on `C=CC(C)N1CCN(C2c3ccccc3CCc3ccccc32)CC1` (stereo unspecified) yielded an Antimalarial activity [1] of 22% and a Reversal activity (Mus musculus [3]) of 0%.

With `Cl.c1ccc2c(c1)CCc1ccccc1C2N1CCNCC1` the Antimalarial activity [1] was 68% and the Reversal activity (Mus musculus [3]) was 2%.

`Cl.c1ccc2c(c1)CCc1ccccc1C2N1CCN(C2c3ccccc3CCc3ccccc32)CC1` gave an Antimalarial activity [1] of 108% and a Reversal activity [2] of 81%.

With `CCCCCCC(O)CN1CCN(C2c3ccccc3CCc3ccccc32)CC1` (stereo unspecified) the Antimalarial activity [1] was 92% and the Reversal activity [2] was 102%.

For `C=CC(CO)N1CCN(C2c3ccccc3CCc3ccccc32)CC1` (stereo unspecified), the Antimalarial activity (Mus musculus [4]) was 103%, the Reversal activity (Mus musculus [5]) was 0% and the Reversal activity (Mus musculus [6]) was 0%. It also gave a Reversal activity (Mus musculus [7]) of 0%, a Reversal activity (Mus musculus [8]) of 2.6% and a Reversal activity (Mus musculus [9]) of 59%. It also gave a Reversal activity (Mus musculus [10]) of 37%, a Reversal activity (Mus musculus [11]) of 69% and a Reversal activity (Mus musculus [12]) of 37%. The Reversal activity (Mus musculus [13]) was 13%, the Reversal activity (Mus musculus [14]) was 35% and the Reversal activity (Mus musculus [15]) was 23%. For the same molecule, the Reversal activity (Mus musculus [16]) was 4%, the Reversal activity (Mus musculus [17]) was 33% and the Reversal activity (Mus musculus [18]) was 8.6%. For the same molecule, the Reversal activity (Mus musculus [19]) was 2.6% and the Reversal activity (Mus musculus [20]) was 17%.

In the case of `CC(=O)OCC#CCN1CCN(C2c3ccccc3CCc3ccccc32)CC1`, the Antimalarial activity [1] was 116% and the Reversal activity (Mus musculus [3]) was 0%.

With `OC(COc1ccccc1)CN1CCN(C2c3ccccc3CCc3ccccc32)CC1` (stereo unspecified) the Antimalarial activity [1] was 136% and the Reversal activity [2] was 113%.

`CCCCCCCCCCCCCCCCC(O)CN1CCN(C2c3ccccc3CCc3ccccc32)CC1` (stereo unspecified) gave an Antimalarial activity [1] of 67% and a Reversal activity [2] of 68%.

With `OCC#CCN1CCN(C2c3ccccc3CCc3ccccc32)CC1` the Antimalarial activity [1] was 121% and the Reversal activity (Mus musculus [3]) was 0%.

In the case of `C=CC(O)CN1CCN(C2c3ccccc3CCc3ccccc32)CC1` (stereo unspecified), the Antimalarial activity [1] was 82%, the Reversal activity (Mus musculus [3]) was 0% and the Reversal activity (Mus musculus [5]) was 0%. For the same molecule, the Reversal activity (Mus musculus [6]) was 0%, the Reversal activity (Mus musculus [21]) was 0% and the Reversal activity (Mus musculus [22]) was 0%. The Reversal activity (Mus musculus [7]) was 0%, the Reversal activity (Mus musculus [9]) was 62% and the Reversal activity (Mus musculus [10]) was 49%. It also gave a Reversal activity (Mus musculus [23]) of 55%, a Reversal activity (Mus musculus [24]) of 33% and a Reversal activity (Mus musculus [25]) of 42%. The Reversal activity (Mus musculus [11]) was 76%, the Reversal activity (Mus musculus [12]) was 21% and the Reversal activity (Mus musculus [13]) was 16%. The Reversal activity (Mus musculus [26]) was 38%, the Reversal activity (Mus musculus [27]) was 10% and the Reversal activity (Mus musculus [28]) was 6.2%. For the same molecule, the Reversal activity (Mus musculus [14]) was 32%, the Reversal activity (Mus musculus [15]) was 7.9% and the Reversal activity (Mus musculus [16]) was 9.5%. It also gave a Reversal activity (Mus musculus [29]) of 2.9%, a Reversal activity (Mus musculus [30]) of 0% and a Reversal activity (Mus musculus [17]) of 12%. It also gave a Reversal activity (Mus musculus [18]) of 6%, a Reversal activity (Mus musculus [19]) of 5.4% and a Reversal activity (Mus musculus [31]) of 0%. The Reversal activity (Mus musculus [32]) was 0%, the Reversal activity (Mus musculus [33]) was 0% and the Reversal activity (Mus musculus [20]) was 11%. For the same molecule, the Reversal activity (Mus musculus [34]) was 0% and the Reversal activity (Mus musculus [35]) was 0%.

For `CCCCCCCCC(O)CN1CCN(C2c3ccccc3CCc3ccccc32)CC1` (stereo unspecified), the Antimalarial activity [1] was 152% and the Reversal activity [2] was 84%.

In the case of `C=CCCCCCCC(O)CN1CCN(C2c3ccccc3CCc3ccccc32)CC1` (stereo unspecified), the Antimalarial activity [1] was 68% and the Reversal activity [2] was 6.8%.

With `COc1ccc(OCC(O)CN2CCN(C3c4ccccc4CCc4ccccc43)CC2)cc1` (stereo unspecified) the Antimalarial activity [1] was 147% and the Reversal activity (Mus musculus [36]) was 90%.

`CCCCCCCCCCCCC(O)CN1CCN(C2c3ccccc3CCc3ccccc32)CC1` (stereo unspecified) gave an Antimalarial activity [1] of 138% and a Reversal activity [2] of 64%.

With `C=CCCCCC(O)CN1CCN(C2c3ccccc3CCc3ccccc32)CC1` (stereo unspecified) the Antimalarial activity [1] was 108% and the Reversal activity [2] was 8.9%.
